The nature of series [1]: Drug recovery in human plasma at 5 uM. The series is classed as ADME, cell-free. Conditions: read-out: Drug uptake. An outline of the steps: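 Human plasma protein binding was tested at 5 μM, reporting fraction unbound, fraction bound and recovery. The assay was run by a contract lab.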
Series [2] concerns the target T1, CYP3A4 (Homo sapiens, UniProt P08684). Briefly: Inhibition of CYP3A4 at 3 uM using testosterone substrate. The note with it: probe testosterone. The series is classed as ADME.
The target in series [3] is T1, CYP3A4. Briefly: Inhibition of CYP3A4 at 3 uM using modazolam substrate. The series is classed as ADME. Conditions: probe midazolam (printed: modazolam).
The test system of a further series is Liver microsomes. Briefly: Metabolic stability in human liver microsomes assessed as formation of reactive metabolites at 1 uM after 1 hr. The series is classed as ADME, Microsome. (Liver microsomes are a subcellular fraction often used to study metabolism.)
The subject of series [4] is HepG2. Briefly: Genotoxicity in human HepG2 cells assessed as micronuclei formation at 50 uM after 24 hrs by DAPI staining. The series is classed as toxicity, cell-based. The note with it: hepg2, 24 h. Summed up: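 HepG2 cells were exposed to 50 μM for 24 h, with benzo(a)pyrene as positive control. Cells were swollen in hypotonic KCl/NaCl for 10 min at 37°C, fixed in methanol/acetic acid 3:1 and stained with DAPI at 2 μg/ml. Three independent experiments, one-way ANOVA.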

Series [5] concerns HepG2. Briefly: Cytotoxicity against human HepG2 cells assessed as cell death upto 100 uM after 24 hrs by LDH assay. The series is classed as cell-based. Conditions: hepg2, 24 h. Summed up:
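HepG2 cells were exposed to a range of concentrations up to 100 μM for 24 h, and cytotoxicity was measured by LDH release. n=3.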

Series [6] is filed under the species Mus musculus. Briefly: Agonist activity at TrkB receptor in C57BL/J6 mouse brain assessed as TrkB phosphorylation at tyrosine 706 in hippocampus at […] by immunoblotting analysis. The series is classed as functional, organism-based. For orientation: Immunoblotting shows a protein as a band on a membrane.
In series [7] the test system is Mus musculus. Briefly: Agonist activity at TrkB receptor in C57BL/J6 mouse brain assessed as Akt phosphorylation at serine 473 in hippocampus at 1 mg/kg, po after 2 hrs by immunoblotting analysis. The series is classed as functional, organism-based. Details: dose 1 mg/kg. An outline of the steps:
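Hippocampus from male C57BL/6J mice was taken 2 h after a single 1 mg/kg oral dose. Brain was homogenised and ultracentrifuged, and 40 μg supernatant was immunoblotted for p-TrkB, p-Akt and p-MAPK.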

The target in series [8] is BDNF/NT-3 growth factors receptor (Rattus norvegicus) (UniProt Q63604). Briefly: Agonist activity at TrkB receptor in rat primary neurons assessed as TrkB phosphorylation at tyrosine 816 at 500 nM after 15 mins by immunoblotting analysis. The series is classed as functional. Summed up: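 Primary cortical cultures from E17 rat embryos were exposed to 500 nM for 15 min. Lysates were immunoblotted for p-TrkB and p-Akt (20 μg per lane). Two replicate experiments.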

The test system of series [9] is Mus musculus. Briefly: Agonist activity at TrkB receptor in C57BL/J6 mouse brain assessed as TrkB phosphorylation at tyrosine 816 in hippocampus at 2.5 mg/kg, po administered qd for 21 days by immunoblotting analysis.
The target of series [10] is Voltage-gated inwardly rectifying potassium channel KCNH2 (Homo sapiens, UniProt Q12809). The series is described as follows: Inhibition of human ERG.
A further series addresses T2, CYP1A2 (Homo sapiens, UniProt P05177).
T2 sequence (P05177 whole entry): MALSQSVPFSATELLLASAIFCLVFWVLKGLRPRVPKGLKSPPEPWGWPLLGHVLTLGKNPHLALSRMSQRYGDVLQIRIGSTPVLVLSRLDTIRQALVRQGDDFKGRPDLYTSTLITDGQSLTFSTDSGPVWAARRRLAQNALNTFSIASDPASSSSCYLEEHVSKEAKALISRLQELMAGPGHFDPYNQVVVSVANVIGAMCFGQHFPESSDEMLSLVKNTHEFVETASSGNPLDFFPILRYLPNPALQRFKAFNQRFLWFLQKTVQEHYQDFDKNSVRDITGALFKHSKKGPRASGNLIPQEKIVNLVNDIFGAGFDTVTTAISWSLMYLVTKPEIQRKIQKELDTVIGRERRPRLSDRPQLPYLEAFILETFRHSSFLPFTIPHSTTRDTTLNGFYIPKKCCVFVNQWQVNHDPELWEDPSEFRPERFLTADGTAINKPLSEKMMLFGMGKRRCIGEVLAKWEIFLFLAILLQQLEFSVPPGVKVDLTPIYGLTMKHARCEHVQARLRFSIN
Briefly: Inhibition of CYP1A2 at 3 uM. The series is classed as ADME. An outline of the steps:
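CYP inhibition was tested at 3 and 30 μM and reported as percent inhibition. The assay was run by a contract lab.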

Series [11] in a line: AUC last in mouse at 10 mg/kg, po by HPLC analysis. Conditions: plasma. The series is classed as ADME, organism-based. Details: time 0 - last, dose 10 mg/kg, route oral. An outline of the steps:
(§1)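 Mice of 20–30 g, 6–8 weeks old, dosed i.v. or orally. Blood was drawn at 3, 10, 30, 60, 120, 240, 360 and 480 min into lithium-heparin tubes, spun at 2500 × g for 15 min at 4°C within 1 h and stored at −20°C. Plasma was analysed by HPLC, 3 mice per time point. AUC was calculated by the linear/log trapezoidal method.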

Series [12] is described as follows: AUC (infinity) in mouse at 10 mg/kg, po by HPLC analysis. The series is classed as ADME, organism-based. Details: time infinity, dose 10 mg/kg, route oral. Conditions: plasma. An outline of the steps: as §1
Series [13] is described as follows: Elimination half life in mouse at 10 mg/kg, po by HPLC analysis. The series is classed as ADME, organism-based. Details: dose 10 mg/kg, route oral. The note with it: in vivo, read-out: beta t1/2. An outline of the steps:
as §1

Series [14] in a line: Cmax in mouse at 10 mg/kg, po by HPLC analysis. The series is classed as ADME, organism-based. Details: dose 10 mg/kg, route oral. Conditions: in vivo. Summed up:
as §1

The nature of series [15]: Tmax in mouse at 10 mg/kg, po by HPLC analysis. The series is classed as ADME, organism-based. Details: dose 10 mg/kg, route oral. Conditions: in vivo. An outline of the steps: (§2)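 Mice (20–30 g, 6–8 weeks old) were dosed i.v. or orally. Blood was drawn into lithium-heparin tubes at 3, 10, 30, 60, 120, 240, 360 and 480 min, with 3 mice per time point. Plasma was separated at 2500 × g for 15 min at 4°C within 1 h and stored at −20°C. Samples were analysed by HPLC, and AUC was calculated by the linear/log trapezoidal method.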

Series [16] deals with Mus musculus. The series is described as follows: Bioavailability in mouse at 10 mg/kg by HPLC analysis. The series is classed as ADME, organism-based. The note with it: in vivo. An outline of the steps: as §1
Series [17] can be described thus: AUC (infinity) in mouse at 3 mg/kg, iv by HPLC analysis. The note with it: plasma. The series is classed as ADME, organism-based. Details: time infinity, dose 3 mg/kg, route intravenous. Summed up:
as §1

Series [18] is described as follows: AUC last in mouse at 3 mg/kg, iv by HPLC analysis. The series is classed as ADME, organism-based. Details: time 0 - last, dose 3 mg/kg, route intravenous. Conditions: plasma. Summed up: as §1
Series [19] is described as follows: Volume of distribution at steady state in mouse at 3 mg/kg, iv by HPLC analysis. Conditions: in vivo, read-out: Vdss. Details: dose 3 mg/kg, route intravenous. The series is classed as ADME, organism-based. An outline of the steps:
as §2

Series [20] in a line: Volume of distribution in mouse at 3 mg/kg, iv by HPLC analysis. The series is classed as ADME, organism-based. Details: dose 3 mg/kg, route intravenous. Conditions: in vivo, read-out: Vz. An outline of the steps:
as §2

Series [21] can be described thus: Total body clearance in mouse at 3 mg/kg, iv by HPLC analysis. Conditions: in vivo. Details: dose 3 mg/kg, route intravenous. The series is classed as ADME, organism-based. Summed up:
as §2

Series [22] is described as follows: Elimination half life in mouse at 3 mg/kg, iv by HPLC analysis. The series is classed as ADME, organism-based. The note with it: in vivo, read-out: beta t1/2. Details: dose 3 mg/kg, route intravenous. Summed up:
as §1

The record followed here is ChEMBL document CHEMBL2203249, “Optimization of a small tropomyosin-related kinase B (TrkB) agonist 7,8-dihydroxyflavone active in mouse models of depression” (J Med Chem, 2012).

The source made the active and inactive calls. No cut-off for these calls is given here.

T1 sequence (P08684 whole entry): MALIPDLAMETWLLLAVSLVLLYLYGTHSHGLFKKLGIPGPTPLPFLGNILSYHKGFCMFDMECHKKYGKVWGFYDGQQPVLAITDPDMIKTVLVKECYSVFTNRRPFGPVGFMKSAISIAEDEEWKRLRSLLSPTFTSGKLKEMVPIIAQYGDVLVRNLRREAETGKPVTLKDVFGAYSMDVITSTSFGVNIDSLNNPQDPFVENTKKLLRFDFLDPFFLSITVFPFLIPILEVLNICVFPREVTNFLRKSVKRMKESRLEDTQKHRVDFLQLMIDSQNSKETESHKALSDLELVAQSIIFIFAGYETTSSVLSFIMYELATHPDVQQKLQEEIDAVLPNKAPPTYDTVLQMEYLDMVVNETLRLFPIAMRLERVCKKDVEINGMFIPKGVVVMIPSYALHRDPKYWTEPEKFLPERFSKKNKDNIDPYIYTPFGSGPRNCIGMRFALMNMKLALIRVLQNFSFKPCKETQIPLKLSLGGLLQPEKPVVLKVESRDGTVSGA
Chain of BDNF/NT-3 growth factors receptor (Rattus norvegicus) (Q63604 whole entry): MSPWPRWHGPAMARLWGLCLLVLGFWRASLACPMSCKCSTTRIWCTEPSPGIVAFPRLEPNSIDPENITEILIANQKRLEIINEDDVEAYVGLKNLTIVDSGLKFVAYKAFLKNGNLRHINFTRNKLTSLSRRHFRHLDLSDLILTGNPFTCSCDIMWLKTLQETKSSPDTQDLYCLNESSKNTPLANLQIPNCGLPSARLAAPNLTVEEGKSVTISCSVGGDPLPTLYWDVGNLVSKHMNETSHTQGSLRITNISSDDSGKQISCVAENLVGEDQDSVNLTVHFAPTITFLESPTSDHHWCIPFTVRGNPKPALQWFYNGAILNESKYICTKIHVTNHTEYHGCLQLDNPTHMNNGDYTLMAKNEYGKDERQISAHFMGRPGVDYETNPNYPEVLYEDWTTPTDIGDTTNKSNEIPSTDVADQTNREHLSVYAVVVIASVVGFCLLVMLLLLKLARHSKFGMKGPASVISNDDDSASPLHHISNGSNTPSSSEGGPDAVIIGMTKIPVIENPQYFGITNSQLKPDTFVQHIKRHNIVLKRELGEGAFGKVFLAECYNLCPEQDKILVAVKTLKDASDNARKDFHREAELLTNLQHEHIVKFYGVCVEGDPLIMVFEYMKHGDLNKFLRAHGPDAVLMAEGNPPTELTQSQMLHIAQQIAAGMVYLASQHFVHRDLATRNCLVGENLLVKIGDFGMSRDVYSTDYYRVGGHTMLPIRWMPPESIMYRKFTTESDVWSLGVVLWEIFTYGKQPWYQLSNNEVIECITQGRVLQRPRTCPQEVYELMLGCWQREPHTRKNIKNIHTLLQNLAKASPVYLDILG
Chain of Voltage-gated inwardly rectifying potassium channel KCNH2 (Q12809 whole entry): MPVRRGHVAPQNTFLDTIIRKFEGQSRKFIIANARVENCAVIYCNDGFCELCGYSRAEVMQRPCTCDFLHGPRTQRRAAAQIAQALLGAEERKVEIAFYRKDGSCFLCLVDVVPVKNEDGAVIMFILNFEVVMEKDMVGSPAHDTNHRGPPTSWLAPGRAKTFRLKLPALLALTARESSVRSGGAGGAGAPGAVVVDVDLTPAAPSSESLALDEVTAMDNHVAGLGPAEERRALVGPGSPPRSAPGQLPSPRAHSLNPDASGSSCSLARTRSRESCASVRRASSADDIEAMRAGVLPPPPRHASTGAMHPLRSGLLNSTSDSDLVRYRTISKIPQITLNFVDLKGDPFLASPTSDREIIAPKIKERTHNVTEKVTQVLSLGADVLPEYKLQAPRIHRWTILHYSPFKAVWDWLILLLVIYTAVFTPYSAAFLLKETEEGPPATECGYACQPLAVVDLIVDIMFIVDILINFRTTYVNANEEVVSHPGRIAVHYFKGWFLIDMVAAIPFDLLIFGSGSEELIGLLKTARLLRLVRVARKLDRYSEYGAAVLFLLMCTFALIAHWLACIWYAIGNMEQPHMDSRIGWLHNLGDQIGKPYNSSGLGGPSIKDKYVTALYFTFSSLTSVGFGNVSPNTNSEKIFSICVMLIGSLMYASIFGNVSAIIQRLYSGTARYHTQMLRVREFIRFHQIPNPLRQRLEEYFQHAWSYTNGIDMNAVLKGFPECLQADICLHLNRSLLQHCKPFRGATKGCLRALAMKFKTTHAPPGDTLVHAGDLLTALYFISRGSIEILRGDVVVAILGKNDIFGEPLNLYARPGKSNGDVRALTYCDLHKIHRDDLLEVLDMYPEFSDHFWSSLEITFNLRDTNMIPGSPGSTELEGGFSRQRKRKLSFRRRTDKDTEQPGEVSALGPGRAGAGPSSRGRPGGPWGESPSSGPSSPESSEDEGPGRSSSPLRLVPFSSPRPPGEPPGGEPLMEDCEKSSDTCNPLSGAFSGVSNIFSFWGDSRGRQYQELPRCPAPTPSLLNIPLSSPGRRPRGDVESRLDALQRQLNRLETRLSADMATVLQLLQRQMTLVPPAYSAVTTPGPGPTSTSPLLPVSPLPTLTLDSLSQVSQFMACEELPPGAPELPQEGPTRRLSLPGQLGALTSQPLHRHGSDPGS

A word on the inhibition: it is the drop in the measured response relative to a control, in per cent. Higher therefore signals strong suppression. For `O=c1cc(-c2ccc(N3CCCC3)cc2)oc2c1ccc1cc[nH]c12`, the remaining at 5 µM in series [1] stood at 97%. The inhibition at 3 µM was found to be 3.4% against CYP3A4 [2] and 3.9% against CYP3A4 [3]. Further, the Stability result with Liver microsomes was “Unstable”. Also, the Activity result in the series with HepG2 [4] and in the series with HepG2 [5] was “Non-toxic” throughout. Moreover, the outcome (in the series filed under Mus musculus [6]; with Mus musculus [7]; in [8]; with Mus musculus [9]) was Active.
What is called AUC(0-t) is the area under the concentration-time curve up to a stated or last time point. The low end stands for less exposure, the high end for more exposure. In general, AUC(0-inf) refers to total exposure, with the tail of the curve extrapolated. Read a high AUC(0-inf) as high exposure. Usually Cmax stands for the peak of the concentration-time curve. The Tmax is the time at which the peak concentration occurs. The clearance is the volume of plasma or blood freed of the substance per unit of time. Low readings indicate a low capacity for elimination, high ones a high capacity for elimination. Regarding `Cc1nc2ccc3c(=O)cc(-c4ccc(N5CCCC5)cc4)oc3c2[nH]1`, the remaining at 5 µM in [1] is 86.3%. For the same compound, the “inhibition (INH)” value in [10] is reported as “Not Active”. Also, the results for the inhibition at 3 µM against CYP1A2, against CYP3A4 [2] and against CYP3A4 [3] were 27.3%, 4.5% and 10.8%, respectively. Moreover, in the series on Liver microsomes, the Stability result was “Stable”. Further, the Activity result in the series on HepG2 [4] and in the series on HepG2 [5] was “Non-toxic” each time. Further, the outcome (in the series listed under Mus musculus [6]; with Mus musculus [7]; in [8]; with Mus musculus [9]) was Active. Further, the AUC(0-t) is 19.1 ng·h/mL in series [11] and 312 ng·h/mL in series [18]. The values for the AUC(0-inf) in [12] and in series [17] were 21.6 ng·h/mL and 320 ng·h/mL, respectively. For the same compound, the results for the half-life in series [13] and in [22] were 0.967 h and 1.72 h, respectively. In series [14], this compound showed a Cmax of 7 ng/mL. Moreover, in [15], the Tmax is 2 h. This compound also returned a F with Mus musculus [16] of 2%. In addition, the Vd was determined as 10 L/kg in [19] and 23.1 L/kg in series [20]. Besides, in series [21], the clearance worked out at 156 mL/min/kg.
